Test system: BV-2
Assay: Antineuroinflammatory activity against mouse BV2 cells assessed as inhibition of LPS-induced NO production incubated for 24 hrs by Griess assay
Format: functional, cell-based
Details: Mus musculus, BV-2, 24 h; read-out: IC50; call rule not given here
In short: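 Griess read-out of nitrite in LPS-stimulated BV-2 microglia, with cell viability checked in parallel by MTT. Minocycline served as positive control. IC50 values are reported as mean ± SEM.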

Row | Compound | IC50 [µM]
1 | COc1c(O)ccc2c1ccc1c(-c3c(O)cc(OC)c4c3ccc3c(OC)c(O)ccc34)c(O)cc(OC)c12 | 1
2 | COc1cc(O)c2c(c1Cc1ccc(O)cc1)CCc1cc(O)ccc1-2 | 12 to 30
3 | COc1cc(O)c(Cc2ccc(O)cc2)c2ccc3cc(O)ccc3c12 | 30.2
4 | COc1c(Cc2ccc(O)cc2)c(O)cc2c1-c1ccc(O)cc1CC2 | 34.6
5 | COc1cc([C@@H]2Oc3cc(OC)c4c(c3[C@H]2CO)CCc2cc(O)ccc2-4)cc(OC)c1O | 18.5
6 | COc1cc([C@H]2Oc3cc4c(cc3[C@@H]2COC(C)=O)-c2c(cc(O)cc2OC)CC4)ccc1O | 24.8
7 | OC[C@H]1O[C@@H](Oc2ccc(Cc3c(O)ccc4c3CCc3cc(O)ccc3-4)cc2)[C@H](O)[C@@H](O)[C@@H]1O | 17.9
8 | COc1ccc2c(c1O)CCc1c(Cc3ccc(O)cc3)c(O)cc(OC)c1-2 | 49
9 | COc1cc(O)cc2c1-c1ccc(O)cc1CC2 | 15.2
10 | COc1cc(O)c(-c2c(O)cc(OC)c3c2ccc2cc(O)ccc23)c2c1-c1ccc(O)cc1CC2 [CIRRHOPETALANTHRIN] | 46.8
11 | COc1c(O)cc2c(c1OC)-c1ccc(O)cc1CC2 [ERIANTHRIDIN] | 93.5
12 | CN(C)c1ccc(O)c2c1C[C@H]1C[C@H]3[C@H](N(C)C)C(O)=C(C(N)=O)C(=O)[C@@]3(O)C(O)=C1C2=O [MINOCYCLINE] | 27.2 to 35.7

Now from value to compound:

Row | IC50 [µM] | Compound
13 | 39.4 | COc1cc(O)c2c(c1-c1c(OC)cc(O)c3c1CCc1cc(O)ccc1-3)CCc1cc(O)ccc1-2
14 | 1.9 | COc1cc(O)cc(CCc2cccc(O)c2)c1-c1c(OC)cc(O)c2c1CCc1cc(O)ccc1-2
15 | 22.1 | COc1cc(O)cc2c1-c1cc(-c3c(O)cc(OC)c4c3ccc3cc(O)ccc34)c(O)cc1CC2
16 | 12 | COc1cc(O)cc2c1-c1cc(-c3c(O)cc(OC)c4c3CCc3cc(O)ccc3-4)c(O)cc1CC2
17 | 5 | COc1cc2c(ccc3c(-c4c(O)cc(OC)c5c4ccc4cc(O)ccc45)c(O)cc(OC)c32)cc1O
18 | 30 | COc1c(O)c(O)cc2ccc3cc(O)ccc3c12
19 | 82 | COc1ccc2c(ccc3c(Cc4ccc(O)cc4)c(O)cc(OC)c32)c1
20 | 60.7 | COc1cc(CCc2cccc(O)c2)c(-c2c(O)cc(O)c3c2CCc2cc(O)ccc2-3)c(OC)c1

Same assay, conditions: bv-2

Row | Compound | IC50
21 | COc1cc(O)c2c(ccc3cc(O)ccc32)c1-c1c(OC)cc(O)c2c1ccc1cc(O)ccc12 | Not Active
